pIC50: −log10 of the molar value. Active and inactive are the calls of the source. The rule behind the calls is not given here. Where only a bound is given, the exact number is not on record here.

The subject of data set [1] is HET-1A. Put plainly: Cytotoxicity against human HET-1A cells assessed as reduction in cell viability measured after 48 to 72 hrs by MTT assay. The format is cell-based. The gist of the method:
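Cells seeded at 3 × 10^3 per well in 96-well plates, incubated overnight, then given fresh medium with a range of drug concentrations for 48 h or 72 h. MTT added (final 500 µg/mL) for 4 h, formazan dissolved in DMSO, absorbance at 570 nm; IC50 derived. Mean ± SD of 3 independent tests.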

For data set [2], the system named is SK-N-SH. Put plainly: Antitumour activity against human SK-N-SH cells assessed as cell growth inhibition measured after 72 hrs by SRB assay. The format is functional, cell-based. The gist of the method: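 Exponentially growing cells trypsinized, seeded at 5 × 10^4 cells/mL in 96-well plates, cultured overnight, then exposed to compounds for 72 h. Cells fixed with 10% TCA 1 h, stained with SRB 15 min, dye dissolved in Tris-HCl, absorbance read; 50% growth-inhibitory concentration calculated.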
(In general: The SRB assay estimates cell density from bound dye.)

In data set [3] the test system is MCF7. The data set is described as follows: Antitumour activity against human MCF7 cells xenografted in nude mouse assessed as decrease in tumour volume at 22.5 to 45 mg/kg/day, ip administered for 21 days. The format is functional, organism-based. The gist of the method: (§1)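 Nude mice (male/female, 4–6 weeks) injected subcutaneously in right forelimb with 5 × 10^7 MCF-7 cells in 200 µL saline; at mean tumour 100 mm3 randomized (n = 5/group): saline 0.2 mL/day, 22.5 or 45 mg/kg/day ip for 21 days. Body weight and tumour volume (length × width²/2) every other day; tumours weighed at day 21.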

Data set [4] can be described thus: Toxicity in nude mouse xenografted with human MCF7 cells assessed as increase in body weight at 22.5 to 45 mg/kg/day, ip administered for 21 days. The format is organism-based. To be noted: in vivo, 504 h. The gist of the method:
as §1
For orientation: Xenograft models place foreign cells or tissue in a host animal.

Data set [5] is described as follows: Toxicity in nude mouse xenografted with human MCF7 cells assessed as effect on spleen morphological changes at 22.5 to 45 mg/kg/day, ip administered for 21 days by HE staining analysis. The format is organism-based. To be noted: in vivo, 504 h.
Data set [6] is described as follows: Toxicity in nude mouse xenografted with human MCF7 cells assessed as effect on lung morphological changes at 22.5 to 45 mg/kg/day, ip administered for 21 days by HE staining analysis. The settings on record: in vivo, 504 h. The format is organism-based.
Data set [7] is described as follows: Toxicity in nude mouse xenografted with human MCF7 cells assessed as liver edema at 22.5 to 45 mg/kg/day, ip administered for 21 days by HE staining analysis. The format is organism-based. The settings on record: in vivo, 504 h.
In data set [8] the test system is HUVEC. The data set is described as follows: Antimigratory activity against HUVEC at 2 to 10 uM measured after 48 hrs by wound healing assay. The settings on record: Homo sapiens. The format is functional, cell-based. The method in brief: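 Cells seeded in 6-well plates, monolayer scratched with pipette tip, washed twice, kept in medium with 2% FBS. Gaps imaged, then drug added (0, 2 or 10 µM for HUVEC and MCF-7); gaps re-imaged after 48 h and migration rate calculated. Three independent experiments; one-way ANOVA.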

For data set [9], the system named is HUVEC. Put plainly: Reduction in VEGFR expression in HUVEC at 2 to 10 uM after 48 hrs by Western blot analysis. The format is functional, cell-based. To be noted: Homo sapiens. The gist of the method:
(§2)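 HUVECs grown in RPMI 1640 with 10% FBS, 37 °C, 5% CO2; treated with no drug, 2 or 10 µM for 48 h. Lysed in RIPA with protease/phosphatase inhibitors on ice 30 min, protein by BCA, 8% SDS-PAGE, PVDF transfer, milk block, primary antibody overnight 4 °C, secondary 2 h RT; ECL detection, densitometry. Probed VEGF-R, FAK, p-FAK, SHC.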

Data set [10] relates to HUVEC. Put plainly: Reduction in SHC expression in HUVEC at 2 to 10 uM after 48 hrs by Western blot analysis. The format is functional, cell-based. The settings on record: Homo sapiens. The method in brief: as §2
In general terms: In western blotting, separated proteins are transferred to a membrane and probed.

The test system of data set [11] is HUVEC. The data set is described as follows: Antimigratory activity against HUVEC at 2 to 10 uM measured after 24 hrs by transwell assay. The format is functional, cell-based. To be noted: Homo sapiens. The gist of the method: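 Cells seeded on upper side of polycarbonate transwell filters in serum-free medium, drug at 0, 2 or 10 µM; complete serum-containing medium in lower chamber as chemoattractant. After 24 h migrated cells fixed in 4% paraformaldehyde 20 min, crystal violet stained 20 min, imaged and counted. Three independent experiments.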

The subject of data set [12] is MCF7. Put plainly: Inhibition of epithelial-mesenchymal transition in human MCF7 cells assessed as decrease in N-cadherin expression level at 2 to 10 uM after 48 hrs by Western blot analysis. The format is functional, cell-based. The method in brief: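 MCF-7 cells in RPMI 1640 with 10% FBS, 37 °C, 5% CO2, exposed to no drug, 2 or 10 µM for 48 h. RIPA lysates, BCA quantitation, 8% SDS-PAGE, PVDF transfer, primary antibodies overnight 4 °C, secondary 2 h RT, ECL and densitometry for ZO-1, E-cadherin, N-cadherin, vimentin. Mean ± SD of 3 independent tests.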

As a reminder, the pIC50 is the IC50 on a negative log10 scale, so that one unit is a factor of ten. Consider `COc1cc2c(cc1O)CC[C@@H]1[C@@H]2CC[C@]2(C)C(=O)/C(=C/c3ccc(Cl)cc3)C[C@@H]12`, for which the pIC50 in [1] was under 4.00; in data set [2] it was 4.61. Moreover, the inhibition entry in [3], in data set [9], in data set [10] and in data set [12] was “Active” throughout. Moreover, the Activity entry in [4] is given as “Non-Toxic”; in data set [5], “Non-Toxic”; in data set [6] it was “Non-Toxic”; in data set [7], “Toxic”. Further, the result in data set [8] and in data set [11] was Active.
